{"source": "ChEMBL document CHEMBL4152257", "about": "“Discovery of novel β-carboline/acylhydrazone hybrids as potent antitumor agents and overcome drug resistance” (Eur J Med Chem, 2018)", "key": {"NCI/ADR-RES [1]": {"system": "NCI/ADR-RES", "assay": "Induction of apoptosis in human MCF7/ADR cells assessed as early apoptotic cells at 30 uM after 48 hrs by annexin V-FITC/PI dual staining based flow cytometry (reference value: 2.72%)", "type": "functional"}, "MCF7 [2]": {"system": "MCF7", "assay": "Induction of apoptosis in human MCF7 cells assessed as late apoptotic cells after 48 hrs by annexin V-FITC/PI dual staining based flow cytometry", "type": "functional, cell-based"}, "MCF7 [3]": {"system": "MCF7", "assay": "Induction of apoptosis in human MCF7 cells assessed as necrotic cells at 3 uM after 48 hrs by annexin V-FITC/PI dual staining based flow cytometry (reference value: 0.16%)", "type": "functional"}, "MCF7 [4]": {"system": "MCF7", "assay": "Induction of apoptosis in human MCF7 cells assessed as viable cells at 3 uM after 48 hrs by annexin V-FITC/PI dual staining based flow cytometry (reference value: 77.8%)", "type": "functional", "conditions": "MCF7, 48 h, read-out: Activity"}, "NCI/ADR-RES [5]": {"system": "NCI/ADR-RES", "assay": "Induction of apoptosis in human MCF7/ADR cells assessed as viable cells at 3 uM after 48 hrs by annexin V-FITC/PI dual staining based flow cytometry (reference value: 89.8%)", "type": "functional", "conditions": "read-out: Activity"}, "NCI-H460 [6]": {"system": "NCI-H460", "assay": "Antitumor activity against human H460 cells xenografted in athymic nude Balb/C mouse assessed as tumor growth inhibition at 100 mg/kg, po administered 3 times per week measured on day 18 relative to control", "type": "functional", "conditions": "432 h, read-out: TGI", "method_in_brief": "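Nude mice (5-6 weeks old, female) implanted sc in right flank with 5 × 10^6 H460 cells in HBSS; at 100 mm3 tumours, randomised 6 per group to vehicle, oral 100 mg/kg three times weekly, or ip 30 mg/kg once weekly. Tumour volume by caliper every 2 days as (π/6) × length × width²; body weight recorded; inhibition from tumour weights versus control.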"}, "NCI-H460 [7]": {"system": "NCI-H460", "assay": "Antiproliferative activity against human H460 cells after 48 to 72 hrs by MTT assay", "type": "functional, cell-based", "method_in_brief": "(§1)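 Cells in log phase seeded and allowed to adhere, then exposed to graded compound concentrations for 48 h or 72 h; MTT added for a further 2-3 h, formazan dissolved in DMSO. IC50 taken from dose-response curves; mean ± SD of at least three independent experiments.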"}, "Raji [8]": {"system": "Raji", "assay": "Antiproliferative activity against human Raji cells at 1 uM after 48 to 72 hrs by MTT assay relative to control", "type": "functional", "method_in_brief": "(§2)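 Single-concentration screen in the MTT proliferation assay: log-phase cells seeded and allowed to adhere, exposed to compound at 1 µM for 48 h or 72 h, MTT added for 2-3 h, formazan dissolved in DMSO; percent inhibition versus control.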"}, "MCF7 [9]": {"system": "MCF7", "assay": "Cell cycle arrest in human MCF7 cells assessed as accumulation at sub-G1 phase after 18 hrs by propidium iodide staining based flow cytometry", "type": "functional"}, "NCI/ADR-RES [10]": {"system": "NCI/ADR-RES", "assay": "Induction of apoptosis in human MCF7/ADR cells assessed as necrotic cells at 30 uM after 48 hrs by annexin V-FITC/PI dual staining based flow cytometry (reference value: 2.43%)", "type": "functional"}, "MCF7 [11]": {"system": "MCF7", "assay": "Cell cycle arrest in human MCF7 cells assessed as accumulation at G2/M phase at 100 uM after 18 hrs by propidium iodide staining based flow cytometry (reference value: 9.98%)", "type": "functional"}, "NCI/ADR-RES [12]": {"system": "NCI/ADR-RES", "assay": "Induction of apoptosis in human MCF7/ADR cells assessed as necrotic cells at 10 uM after 48 hrs by annexin V-FITC/PI dual staining based flow cytometry (reference value: 2.43%)", "type": "functional"}, "[13]": {"assay": "Resistance index, ratio of IC50 for human MCF7/ADR cells to IC50 for human MCF7 cells", "type": "functional"}, "NCI/ADR-RES [14]": {"system": "NCI/ADR-RES", "assay": "Induction of apoptosis in human MCF7/ADR cells assessed as early apoptotic cells at 10 uM after 48 hrs by annexin V-FITC/PI dual staining based flow cytometry (reference value: 2.72%)", "type": "functional"}, "A2780/Taxol": {"system": "A2780/Taxol", "assay": "Antiproliferative activity against human A2780T cells after 48 to 72 hrs by MTT assay", "type": "functional, cell-based", "method_in_brief": "as §1"}, "MCF7 [15]": {"system": "MCF7", "assay": "Cell cycle arrest in human MCF7 cells assessed as accumulation at G0/G1 phase at 3 uM after 18 hrs by propidium iodide staining based flow cytometry (reference value: 45.22%)", "type": "functional"}, "MCF7 [16]": {"system": "MCF7", "assay": "Cell cycle arrest in human MCF7 cells assessed as accumulation at G2/M phase at 10 uM after 18 hrs by propidium iodide staining based flow cytometry (reference value: 9.98%)", "type": "functional"}, "MCF7 [17]": {"system": "MCF7", "assay": "Cell cycle arrest in human MCF7 cells assessed as accumulation at S phase at 10 uM after 18 hrs by propidium iodide staining based flow cytometry (reference value: 44.80%)", "type": "functional"}, "MCF7 [18]": {"system": "MCF7", "assay": "Induction of apoptosis in human MCF7 cells assessed as late apoptotic cells at 3 uM after 48 hrs by annexin V-FITC/PI dual staining based flow cytometry (reference value: 11.1%)", "type": "functional"}, "Mus musculus [19]": {"system": "Mus musculus", "assay": "Toxicity in athymic nude Balb/C mouse xenografted with human H460 cells assessed as effect on feeding behaviour at 100 mg/kg, po administered 3 times per week measured every 2 days", "type": "organism-based", "conditions": "in vivo, 48 h", "method_in_brief": "(§3)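 Nude mice, 5-to-6-week-old females, given 5 × 10^6 H460 cells sc in right flank in HBSS; at 100 mm3 tumour volume randomized, 6 per group. Vehicle; oral 100 mg/kg three times weekly; or ip 30 mg/kg once weekly. Toxicity signs and mortality observed daily; body weight measured every 2 days.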"}, "MCF7 [20]": {"system": "MCF7", "assay": "Induction of apoptosis in human MCF7 cells assessed as viable cells at 10 uM after 48 hrs by annexin V-FITC/PI dual staining based flow cytometry (reference value: 77.8%)", "type": "functional", "conditions": "MCF7, 48 h, read-out: Activity"}, "MCF7 [21]": {"system": "MCF7", "assay": "Induction of apoptosis in human MCF7 cells assessed as necrotic cells at 30 uM after 48 hrs by annexin V-FITC/PI dual staining based flow cytometry (reference value: 0.16%)", "type": "functional"}, "Raji [22]": {"system": "Raji", "assay": "Antiproliferative activity against human Raji cells after 48 to 72 hrs by MTT assay", "type": "functional, cell-based", "method_in_brief": "as §1"}, "Mus musculus [23]": {"system": "Mus musculus", "assay": "Toxicity in athymic nude Balb/C mouse xenografted with human H460 cells assessed as body weight loss at 100 mg/kg, po administered 3 times per week measured every 2 days", "type": "organism-based", "conditions": "in vivo, 48 h", "method_in_brief": "as §3"}, "MCF7 [24]": {"system": "MCF7", "assay": "Induction of apoptosis in human MCF7 cells assessed as late apoptotic cells at 30 uM after 48 hrs by annexin V-FITC/PI dual staining based flow cytometry (reference value: 11.1%)", "type": "functional"}, "Mus musculus [25]": {"system": "Mus musculus", "assay": "Toxicity in athymic nude Balb/C mouse xenografted with human H460 cells assessed as effect on abnormal behaviour at 100 mg/kg, po administered 3 times per week measured every 2 days", "type": "organism-based", "conditions": "in vivo, 48 h", "method_in_brief": "as §3"}, "NCI/ADR-RES [26]": {"system": "NCI/ADR-RES", "assay": "Induction of apoptosis in human MCF7/ADR cells assessed as viable cells at 30 uM after 48 hrs by annexin V-FITC/PI dual staining based flow cytometry (reference value: 89.8%)", "type": "functional", "conditions": "read-out: Activity"}, "MDA-MB-231": {"system": "MDA-MB-231", "assay": "Antiproliferative activity against human MDA-MB-231 cells at 1 uM after 48 to 72 hrs by MTT assay relative to control", "type": "functional", "method_in_brief": "as §2"}, "NCI/ADR-RES [27]": {"system": "NCI/ADR-RES", "assay": "Induction of apoptosis in human MCF7/ADR cells assessed as early apoptotic cells at 100 uM after 48 hrs by annexin V-FITC/PI dual staining based flow cytometry (reference value: 2.72%)", "type": "functional"}, "[28]": {"assay": "Selectivity ratio of IC50 for HUVEC to IC50 for human A549/TR cells", "type": "toxicity", "conditions": "HUVEC versus A549/TR cells"}, "MCF7 [29]": {"system": "MCF7", "assay": "Induction of apoptosis in human MCF7 cells assessed as early apoptotic cells at 10 uM after 48 hrs by annexin V-FITC/PI dual staining based flow cytometry (reference value: 11%)", "type": "functional"}}, "note": "The source made the active and inactive calls. The rule behind the calls is not given here."}
{"compound": "N#Cc1ccc(COc2cccc(/C=N/NC(=O)c3cc4c(cn3)[nH]c3ccccc34)c2)cc1", "values": [{"measurement": "Activity", "setting": "NCI/ADR-RES [1]", "value": 4.85, "unit": "%"}, {"measurement": "Activity", "setting": "MCF7 [2]", "value": "Dose-dependent effect"}, {"measurement": "Activity", "setting": "MCF7 [3]", "value": 0.26, "unit": "%"}, {"measurement": "viability at 3 µM", "setting": "MCF7 [4]", "value": 66.8, "unit": "%"}, {"measurement": "viability at 3 µM", "setting": "NCI/ADR-RES [5]", "value": 84.3, "unit": "%"}, {"measurement": "inhibition in vivo at 100 mg/kg", "setting": "NCI-H460 [6]", "value": 17.2, "unit": "%"}, {"measurement": "IC50", "setting": "NCI-H460 [7]", "value": "1.64 to 1.73", "unit": "µM"}, {"measurement": "inhibition at 1 µM", "setting": "Raji [8]", "value": 42.7, "unit": "%"}, {"measurement": "Activity", "setting": "MCF7 [9]", "value": "Active"}, {"measurement": "Activity", "setting": "NCI/ADR-RES [10]", "value": 8.52, "unit": "%"}, {"measurement": "Activity", "setting": "MCF7 [11]", "value": 4.29, "unit": "%"}, {"measurement": "Activity", "setting": "NCI/ADR-RES [12]", "value": 6.4, "unit": "%"}, {"measurement": "Ratio IC50", "setting": "[13]", "value": 1.06}, {"measurement": "Activity", "setting": "NCI/ADR-RES [14]", "value": 4.38, "unit": "%"}, {"measurement": "IC50", "setting": "A2780/Taxol", "value": 3.99, "unit": "µM"}, {"measurement": "Activity", "setting": "MCF7 [15]", "value": 34.57, "unit": "%"}, {"measurement": "Activity", "setting": "MCF7 [16]", "value": 7.57, "unit": "%"}, {"measurement": "Activity", "setting": "MCF7 [17]", "value": 56.38, "unit": "%"}, {"measurement": "Activity", "setting": "MCF7 [18]", "value": 17.6, "unit": "%"}, {"measurement": "Activity", "setting": "Mus musculus [19]", "value": "Non-Toxic"}, {"measurement": "viability at 10 µM", "setting": "MCF7 [20]", "value": 66.6, "unit": "%"}, {"measurement": "Activity", "setting": "MCF7 [21]", "value": 0.93, "unit": "%"}, {"measurement": "IC50", "setting": "Raji [22]", "value": "1.06 to 1.2", "unit": "µM"}, {"measurement": "Activity", "setting": "Mus musculus [23]", "value": "< 5", "unit": "%"}, {"measurement": "Activity", "setting": "MCF7 [24]", "value": 28.8, "unit": "%"}, {"measurement": "Activity", "setting": "Mus musculus [25]", "value": "Non-Toxic"}, {"measurement": "viability at 30 µM", "setting": "NCI/ADR-RES [26]", "value": 64.8, "unit": "%"}, {"measurement": "inhibition at 1 µM", "setting": "MDA-MB-231", "value": 29.6, "unit": "%"}, {"measurement": "Activity", "setting": "NCI/ADR-RES [27]", "value": 7.11, "unit": "%"}, {"measurement": "selectivity ratio", "setting": "[28]", "value": 28.3}, {"measurement": "Activity", "setting": "MCF7 [29]", "value": 13.1, "unit": "%"}]}
